Experiment [1] concerns Staphylococcus aureus. Description: Bactericidal activity against Staphylococcus aureus E19977 assessed as log reduction in cfu at 20 mg/liter after 24 hrs by time-kill study. It is filed as functional, organism-based. In outline: (§1)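 In vitro kinetic model simulating antibiotic elimination without inoculum change. Exponential-phase E19977 was added at a final 10^6.3 CFU/ml. Starting drug concentration matched the human free peak, with the human half-life simulated. Samples were plated on 5% blood agar at 0, 2, 4, 6, 8, 12 and 24 h, with growth controls in each run. Results are shown as mean and range, n = 2.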

Experiment [2] has as its system Staphylococcus aureus. Description: Antibacterial activity against Staphylococcus aureus E19977 infected in NMRI mouse assessed as log reduction in intracellular bacterial cfu in peritoneum at 60 mg/kg, sc administered as single dose 3 hrs after infection measured after 4 hrs. It is filed as functional, organism-based. Further details: dose 60 mg/kg. In outline:
(§2)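 NMRI mice were infected i.p. with S. aureus E19977 in 5% mucin. A single dose (60 mg/kg or 10 mg/kg) was given 1, 2 or 3 h after inoculation, four mice per group. Peritoneal wash was sampled after 4 h of treatment and separated into total, extracellular and intracellular counts by lysostaphin/centrifugation. Δlog10 CFU/ml was calculated against vehicle-treated mice infected for the same time (5, 6 or 7 h).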

Experiment [3] has as its system Staphylococcus aureus. Description: Antibacterial activity against Staphylococcus aureus E19977 infected in NMRI mouse assessed as log reduction in extracellular bacterial cfu in peritoneum at 200 mg/kg, sc administered 2 hrs after infection evry 8 hrs as three-dose regimen measured after 19 hrs. Format: functional. To be noted: route subcutaneous.
Experiment [4] relates to Staphylococcus aureus. Put plainly: Antibacterial activity against Staphylococcus aureus E19977 infected in NMRI mouse assessed as log reduction in bacterial cfu in peritoneum at 60 mg/kg, sc administered as single dose 3 hrs after infection measured after 4 hrs. Further details: dose 60 mg/kg. Format: functional, organism-based. The method in brief:
as §2

Experiment [5] concerns Staphylococcus aureus. Description: Antibacterial activity against Staphylococcus aureus E19977 infected in NMRI mouse assessed as log reduction in extracellular bacterial cfu in peritoneum at 60 mg/kg, sc administered as single dose 2 hrs after infection measured after 4 hrs. It is filed as functional, organism-based. Further details: dose 60 mg/kg. The method in brief:
as §2

The subject of experiment [6] is Staphylococcus aureus. Description: Antibacterial activity against Staphylococcus aureus E19977 infected in NMRI mouse assessed as log reduction in bacterial cfu in peritoneum at 200 mg/kg, sc administered as single dose 2 hrs after infection measured between 4 to 19 hrs. Format: functional. To be noted: route subcutaneous. The method in brief: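 Female outbred NMRI mice (25 to 30 g) were infected i.p. with 0.5 ml of 10^7.7 CFU/ml S. aureus E19977 in 5% (wt/vol) mucin. The first dose was given 2 h after inoculation, either once or as three doses every 8 h, with four mice per group. Mice were euthanized 19 h after treatment onset and washed peritoneally with 2.0 ml saline. Total CFU were counted by duplicate spotting of 10-fold dilutions on 5% blood agar.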

For experiment [7], the system named is Staphylococcus aureus. Description: Antibacterial activity against Staphylococcus aureus E19977 infected in NMRI mouse assessed as log reduction in extracellular bacterial cfu in peritoneum at 10 to 200 mg/kg, sc administered 2 hrs after infection measured after 4 hrs. It is filed as functional, organism-based. In outline:
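Dose–response in i.p.-infected NMRI mice (mucin adjuvant). Single doses of 200, 60, 30, 20 or 10 mg/kg were given 2 h after inoculation, with 4–16 mice per group. Peritoneal wash was sampled 4 h later and split by lysostaphin/centrifugation into total, extra- and intracellular counts, then expressed as Δlog10 CFU/ml against log dose. Vehicle controls were plotted as 0.3 mg/kg. Hill fit (variable slope); static dose interpolated.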

The subject of experiment [8] is Staphylococcus aureus. Put plainly: Bactericidal activity against Staphylococcus aureus E19977 assessed as log reduction in cfu at 1.5 mg/liter upto 24 hrs by time-kill study. It is filed as functional. The method in brief:
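Clinical bacteremia isolate (penicillin-resistant, methicillin-susceptible). Exponential-phase bacteria were placed in an in vitro kinetic model that simulates drug elimination without changing the inoculum. The starting drug level matched the human free peak serum concentration after a single dose, with simulated human elimination half-life. Samples were taken at 0, 2, 4, 6, 8, 12 and 24 h, with growth controls in each run.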

Experiment [9] relates to Staphylococcus aureus. Description: Bactericidal activity against Staphylococcus aureus E19977 assessed as log reduction in cfu at 1.5 mg/liter after 24 hrs by time-kill study. Format: functional, organism-based. The method in brief:
as §1

In experiment [10] the test system is Staphylococcus aureus. Put plainly: Bactericidal activity against Staphylococcus aureus E19977 assessed as log reduction in cfu at 20 mg/liter upto 24 hrs by time-kill study. It is filed as functional. The method in brief: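 In vitro kinetic model: exponential-phase bacteria at a final 10^6.3 CFU/ml were exposed to a starting concentration set to the human free peak level. Elimination followed the simulated human half-life. Samples were taken at 0, 2, 4, 6, 8, 12 and 24 h and counted on 5% blood agar (detection limit 25 CFU/ml). Growth controls were included; n = 2.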

Experiment [11] relates to Staphylococcus aureus. Put plainly: Antibacterial activity against Staphylococcus aureus E19977 by Etest. It is filed as functional.
Experiment [12] deals with Staphylococcus aureus. Put plainly: Antibacterial activity against Staphylococcus aureus E19977 infected in NMRI mouse assessed as log reduction in extracellular bacterial cfu in peritoneum at 60 mg/kg, sc administered as single dose 1 hr after infection measured after 4 hrs. It is filed as functional, organism-based. Further details: dose 60 mg/kg. In outline:
as §2

The structures appear in SMILES notation. Values after ≈ are worked out from the molar mass of the structure shown. Active and inactive are the calls of the source. The calls are words filed in the database; no cut-off is given here.

Results on one compound are retold here after ChEMBL document CHEMBL1649157, “Intracellular activity of antibiotics against Staphylococcus aureus in a mouse peritonitis model” (Antimicrob Agents Chemother, 2009).

With `Cc1onc(-c2c(Cl)cccc2Cl)c1C(=O)N[C@@H]1C(=O)N2[C@@H]1SC(C)(C)[C@@H]2C(=O)O` [DICLOXACILLIN], the outcome with Staphylococcus aureus [1], in the experiment on Staphylococcus aureus [2], with Staphylococcus aureus [4], in the experiment on Staphylococcus aureus [5] and with Staphylococcus aureus [9] was inactive. The FC is 2 with Staphylococcus aureus [3], below 1 in the experiment with Staphylococcus aureus [6], 2 in the experiment on Staphylococcus aureus [8] and above 2 in the experiment with Staphylococcus aureus [10]. The Activity result in the experiment on Staphylococcus aureus [7] is “Dose-dependent effect”. 0.5 µg/mL (≈ 1.06 µM) was the least that counted as inhibitory against Staphylococcus aureus [11] (MIC). Further, the result in the experiment on Staphylococcus aureus [12] was Active.
